Measured values from article PMC5700443 (Journal of Cachexia, Sarcopenia and Muscle, 2017).

Key:
[1] = test system: C57BL/6 mice with MCT-induced cardiac cachexia; format: in vivo; details: MCT 600 mg/kg weekly, 6 weeks
[2] = test system: diaphragm muscle of MCT-treated C57BL/6 mice; experiment: In vitro contractile function of diaphragm muscle bundles from treated mice; format: in vivo; details: MCT 600 mg/kg weekly, 6 weeks, vs sham
Summary of the method: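 C57BL/6 mice (8 weeks) got MCT or saline s.c.; compound was given at 0.1% w/w in chow from 1 week before MCT. Diaphragm bundles at optimal length in buffer pH ~7.4 (95% O2–5% CO2, ~22°C) were equilibrated 15 min, then force–frequency tested (1–300 Hz) plus isotonic loads. Specific force N/cm2 (density 1.06), velocity Lo/s, power = velocity × force; n = 16/group.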

[3] = test system: MuRF1 mRNA expression in C2C12 myotubes; experiment: MuRF1 mRNA expression in dexamethasone-treated myotubes; format: cell-based, Murine; details: DEX 10 μmol/L, 24 h
Summary of the method: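 Differentiated C2C12 myotubes (2% horse serum) were pre-treated for 2 h with test compound (0.1–10 μmol/L, DMSO) or DMSO alone before dexamethasone. Total RNA was reverse-transcribed with random hexamers. Quantitative RT-PCR used a LightCycler with FRET detection. MuRF1 was normalised to hypoxanthine phosphoribosyltransferase mRNA (60°C annealing). Mean ± SEM; one-way ANOVA, Bonferroni.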

SMILES | body weight loss ([1]; normal chow (sham gained 7.9 ± 0.8%)) | lower TA fibre CSA ([1]; vs sham) | reduction in TA muscle weight ([1]; vs sham) | effect on isometric forces [2] | reduction of peak power [2] | reduction of peak shortening velocity [2] | increase in MuRF1 mRNA expression relative to untreated cells [3]
C[C@H]1C(=O)O[C@@H]2CCN3CC=C(COC(=O)[C@](C)(O)[C@]1(C)O)[C@H]23 [MCT, monocrotaline] | 0.7 ± 0.6% | ~ 20% | ~ 10% | no significant effects | ~ 20% | ~ 20% | 
C[C@@H]1C[C@H]2[C@@H]3CCC4=CC(=O)C=C[C@]4(C)[C@@]3(F)[C@@H](O)C[C@]2(C)[C@@]1(O)C(=O)CO [Dexamethasone, dexamethasone] |  |  |  |  |  |  | approximately 2 fold
